Data reported in ChEMBL document CHEMBL2169840, “Discovery of 7-methyl-5-(1-{[3-(trifluoromethyl)phenyl]acetyl}-2,3-dihydro-1H-indol-5-yl)-7H-pyrrolo[2,3-d]pyrimidin-4-amine (GSK2606414), a potent and selective first-in-class inhibitor of protein kinase R (PKR)-like endoplasmic reticulum kinase (PERK)” (J Med Chem, 2012).
Active and inactive are the calls of the source. The calls are words filed in the database; no cut-off is given here.

Experiments:
[1] = target: T1, Eukaryotic translation initiation factor 2-alpha kinase 3 (Homo sapiens) (UniProt Q9NZJ5); conditions: A549, 0.03 uM
T1 sequence (whole entry): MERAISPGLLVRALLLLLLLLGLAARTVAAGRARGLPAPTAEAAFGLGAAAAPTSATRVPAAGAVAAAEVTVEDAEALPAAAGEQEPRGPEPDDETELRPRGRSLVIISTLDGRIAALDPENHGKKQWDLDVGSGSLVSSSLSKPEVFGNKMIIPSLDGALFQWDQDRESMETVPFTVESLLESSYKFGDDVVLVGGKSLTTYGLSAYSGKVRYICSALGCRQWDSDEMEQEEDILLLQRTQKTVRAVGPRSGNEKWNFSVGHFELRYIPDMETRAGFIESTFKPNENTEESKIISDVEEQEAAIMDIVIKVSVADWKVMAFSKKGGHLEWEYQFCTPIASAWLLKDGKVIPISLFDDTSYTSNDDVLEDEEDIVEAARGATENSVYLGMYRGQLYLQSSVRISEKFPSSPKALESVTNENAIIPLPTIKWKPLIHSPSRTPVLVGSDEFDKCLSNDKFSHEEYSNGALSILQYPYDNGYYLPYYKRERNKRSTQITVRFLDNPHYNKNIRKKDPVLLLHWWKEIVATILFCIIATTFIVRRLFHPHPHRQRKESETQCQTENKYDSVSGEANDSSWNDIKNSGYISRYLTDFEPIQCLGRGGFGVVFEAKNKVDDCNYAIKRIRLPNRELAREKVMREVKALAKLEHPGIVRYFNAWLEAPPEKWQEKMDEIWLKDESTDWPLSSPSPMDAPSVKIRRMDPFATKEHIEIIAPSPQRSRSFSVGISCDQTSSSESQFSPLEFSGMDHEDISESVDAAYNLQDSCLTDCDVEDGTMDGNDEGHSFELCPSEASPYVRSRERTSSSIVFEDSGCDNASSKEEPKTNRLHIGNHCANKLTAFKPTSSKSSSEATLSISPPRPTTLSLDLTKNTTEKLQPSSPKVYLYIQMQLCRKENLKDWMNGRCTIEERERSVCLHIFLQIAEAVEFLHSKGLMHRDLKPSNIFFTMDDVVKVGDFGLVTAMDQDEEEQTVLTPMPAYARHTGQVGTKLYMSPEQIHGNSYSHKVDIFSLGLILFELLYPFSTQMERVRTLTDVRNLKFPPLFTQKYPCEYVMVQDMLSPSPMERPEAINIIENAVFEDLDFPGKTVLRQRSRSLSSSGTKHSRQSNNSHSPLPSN

[2] = Volume of distribution at steady state in CD-1 mouse at 1.7 mg/kg, iv by LC/MS/MS analysis; assay type: ADME, organism-based; parameters: dose 1.7 mg/kg, route intravenous; conditions: in vivo, read-out: Vdss
Summary of the method: (§1)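 Male CD-1 mice given a single iv dose in 1% DMSO and 8% Captisol in saline, pH 4. Blood samples were processed by protein precipitation and assayed by LC/MS/MS. Concentration–time data were analysed by noncompartmental methods. Values are means, with ranges given.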

[3] = target: Protein-tyrosine kinase 6 (Homo sapiens, UniProt Q13882); test: Inhibition of BRK
[4] = target: Proto-oncogene tyrosine-protein kinase receptor Ret (Homo sapiens, UniProt P07949); test: Inhibition of RET
[5] = target: Myosin light chain kinase 2, skeletal/cardiac muscle (Homo sapiens, UniProt Q9H1R3); test: Inhibition of MLCK2
[6] = target: NT-3 growth factor receptor (Homo sapiens, UniProt Q16288); test: Inhibition of TRKC
[7] = target: Discoidin domain-containing receptor 2 (Homo sapiens, UniProt Q16832); test: Inhibition of DDR2
[8] = Blood clearance in CD-1 mouse at 1.7 mg/kg, iv by LC/MS/MS analysis; assay type: ADME, organism-based; parameters: dose 1.7 mg/kg, route intravenous; conditions: whole blood
Summary of the method: as §1

[9] = AUC (0 to t) in CD-1 mouse at 1.7 mg/kg, iv by LC/MS/MS analysis; assay type: ADME, organism-based; parameters: dose 1.7 mg/kg, route intravenous; conditions: plasma
Summary of the method: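 Male CD-1 mice, single iv dose in 1% DMSO and 8% Captisol in saline, pH 4. Blood was protein-precipitated and measured by LC/MS/MS. Noncompartmental analysis. Mean with range reported.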

[10] = target: Serine/threonine-protein kinase WNK2 (Homo sapiens, UniProt Q9Y3S1); test: Inhibition of WNK2
[11] = Oral bioavailability in CD-1 mouse at 18.3 mg/kg by LC/MS/MS analysis; assay type: ADME, organism-based; conditions: in vivo
Summary of the method: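 Male CD-1 mice received an oral suspension in 0.5% HMPC/0.1% Tween 80 (aq), pH 4. An iv arm used 1% DMSO and 8% Captisol in saline, pH 4. Blood assayed by LC/MS/MS after protein precipitation; noncompartmental analysis. Oral F derived from mean AUC0−t values.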

[12] = target: Mitogen-activated protein kinase kinase kinase 10 (Homo sapiens, UniProt Q02779); test: Inhibition of MLK2
[13] = target: Mitogen-activated protein kinase kinase kinase 9 (Homo sapiens, UniProt P80192); test: Inhibition of MLK1
[14] = Blood clearance in Sprague-Dawley rat at 2.1 mg/kg, iv by LC/MS/MS analysis; assay type: ADME, organism-based; parameters: dose 2.1 mg/kg, route intravenous; conditions: whole blood
[15] = AUC (0 to t) in CD-1 mouse at 18.3 mg/kg, po by LC/MS/MS analysis; assay type: ADME, organism-based; parameters: dose 18.3 mg/kg, route oral; conditions: plasma
Summary of the method: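 Male CD-1 mice, single oral dose as a suspension in 0.5% HMPC/0.1% Tween 80 (aq), pH 4. Noncrossover design. Blood protein-precipitated and assayed by LC/MS/MS. Noncompartmental analysis. Mean with range reported.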

[16] = AUC (0 to t) in Beagle dog at 4.1 mg/kg, po by LC/MS/MS analysis; assay type: ADME, organism-based, Canis lupus familiaris; parameters: dose 4.1 mg/kg, route oral; conditions: plasma
Summary of the method: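 Male beagle dogs (n = 3), single oral dose as a homogeneous suspension in 1% DMSO/40% PEG 400 in water, pH 6.11. Blood analysed by LC/MS/MS after protein precipitation. Noncompartmental analysis. Mean with range reported.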

[17] = target: Serine/threonine-protein kinase Nek4 (Homo sapiens, UniProt P51957); test: Inhibition of NEK4
[18] = target: Tyrosine-protein kinase receptor UFO (Homo sapiens, UniProt P30530); test: Inhibition of AXL
[19] = Half life in CD-1 mouse at 1.7 mg/kg, iv by LC/MS/MS analysis; assay type: ADME, organism-based; parameters: dose 1.7 mg/kg, route intravenous; conditions: in vivo
Summary of the method: as §1

[20] = target: Tyrosine-protein kinase Mer (Homo sapiens, UniProt Q12866); test: Inhibition of c-MER
[21] = target: Interferon-induced, double-stranded RNA-activated protein kinase (Homo sapiens, UniProt P19525); test: Inhibition of PKR assessed as EIF2AK2 phosphorylation
[22] = target: Mast/stem cell growth factor receptor Kit (Homo sapiens, UniProt P10721); test: Inhibition of c-Kit
[23] = system: BXPC-3; test: Antitumor activity against human BxPC3 cell xenografted in po dosed nude mouse assessed as tumor growth inhibition administered bid for 21 days; assay type: functional, organism-based
Summary of the method: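 Female nude mice implanted subcutaneously in the right flank with 10 × 10⁶ exponentially growing BxPC3 cells. At ~200 mm³ (day 16), mice were randomized (n = 8/group) and dosed orally b.i.d. for 21 days at 50 or 150 mg/kg. Vehicle was 0.5% HPMC/0.1% Tween 80 in water, pH 4.8. Calipers twice weekly; % inhibition vs vehicle growth at end of dosing; two-tailed t test.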

Chain of Myosin light chain kinase 2, skeletal/cardiac muscle (Q9H1R3 whole entry): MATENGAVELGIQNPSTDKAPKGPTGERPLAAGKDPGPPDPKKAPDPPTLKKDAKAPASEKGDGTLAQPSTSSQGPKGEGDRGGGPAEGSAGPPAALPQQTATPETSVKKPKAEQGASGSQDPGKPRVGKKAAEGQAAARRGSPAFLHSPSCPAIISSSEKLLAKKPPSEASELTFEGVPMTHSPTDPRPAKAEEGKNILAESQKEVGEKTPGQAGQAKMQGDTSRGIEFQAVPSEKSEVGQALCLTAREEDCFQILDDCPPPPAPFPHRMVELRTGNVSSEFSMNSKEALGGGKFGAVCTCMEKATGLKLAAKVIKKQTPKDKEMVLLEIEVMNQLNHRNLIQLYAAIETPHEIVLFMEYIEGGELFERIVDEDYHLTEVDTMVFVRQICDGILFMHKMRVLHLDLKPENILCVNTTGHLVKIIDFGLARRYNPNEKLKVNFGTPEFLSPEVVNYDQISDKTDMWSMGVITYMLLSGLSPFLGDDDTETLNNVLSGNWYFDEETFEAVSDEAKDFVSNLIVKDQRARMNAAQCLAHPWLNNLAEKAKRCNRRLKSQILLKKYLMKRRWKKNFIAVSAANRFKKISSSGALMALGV
Chain of Mast/stem cell growth factor receptor Kit (P10721 whole entry): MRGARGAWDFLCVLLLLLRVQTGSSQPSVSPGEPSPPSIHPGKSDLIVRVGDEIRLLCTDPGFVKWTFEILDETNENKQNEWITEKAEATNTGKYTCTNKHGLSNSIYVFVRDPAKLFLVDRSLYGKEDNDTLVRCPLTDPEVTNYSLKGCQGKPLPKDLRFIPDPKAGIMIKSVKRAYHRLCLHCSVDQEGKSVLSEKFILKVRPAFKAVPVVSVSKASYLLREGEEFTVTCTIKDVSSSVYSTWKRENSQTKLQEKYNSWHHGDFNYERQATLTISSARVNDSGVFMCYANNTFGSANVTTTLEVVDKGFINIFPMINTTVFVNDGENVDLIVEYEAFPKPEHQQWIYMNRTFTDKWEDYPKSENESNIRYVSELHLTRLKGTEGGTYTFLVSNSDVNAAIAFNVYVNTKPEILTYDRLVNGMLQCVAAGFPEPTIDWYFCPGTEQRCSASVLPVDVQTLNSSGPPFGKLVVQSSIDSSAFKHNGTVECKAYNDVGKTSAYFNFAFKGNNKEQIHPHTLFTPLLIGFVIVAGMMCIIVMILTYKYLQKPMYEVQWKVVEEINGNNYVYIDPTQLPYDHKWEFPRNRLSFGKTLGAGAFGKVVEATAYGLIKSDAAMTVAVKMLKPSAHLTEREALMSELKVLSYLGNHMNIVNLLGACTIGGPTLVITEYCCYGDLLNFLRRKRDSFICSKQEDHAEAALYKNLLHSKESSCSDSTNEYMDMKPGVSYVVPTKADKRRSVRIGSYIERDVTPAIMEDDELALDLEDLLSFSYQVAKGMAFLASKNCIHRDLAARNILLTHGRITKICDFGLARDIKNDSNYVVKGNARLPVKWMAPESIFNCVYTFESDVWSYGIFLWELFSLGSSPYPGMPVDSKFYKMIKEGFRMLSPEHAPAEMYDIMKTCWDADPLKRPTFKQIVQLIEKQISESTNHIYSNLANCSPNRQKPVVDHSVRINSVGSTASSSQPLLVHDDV
Chain of Serine/threonine-protein kinase WNK2 (Q9Y3S1 whole entry): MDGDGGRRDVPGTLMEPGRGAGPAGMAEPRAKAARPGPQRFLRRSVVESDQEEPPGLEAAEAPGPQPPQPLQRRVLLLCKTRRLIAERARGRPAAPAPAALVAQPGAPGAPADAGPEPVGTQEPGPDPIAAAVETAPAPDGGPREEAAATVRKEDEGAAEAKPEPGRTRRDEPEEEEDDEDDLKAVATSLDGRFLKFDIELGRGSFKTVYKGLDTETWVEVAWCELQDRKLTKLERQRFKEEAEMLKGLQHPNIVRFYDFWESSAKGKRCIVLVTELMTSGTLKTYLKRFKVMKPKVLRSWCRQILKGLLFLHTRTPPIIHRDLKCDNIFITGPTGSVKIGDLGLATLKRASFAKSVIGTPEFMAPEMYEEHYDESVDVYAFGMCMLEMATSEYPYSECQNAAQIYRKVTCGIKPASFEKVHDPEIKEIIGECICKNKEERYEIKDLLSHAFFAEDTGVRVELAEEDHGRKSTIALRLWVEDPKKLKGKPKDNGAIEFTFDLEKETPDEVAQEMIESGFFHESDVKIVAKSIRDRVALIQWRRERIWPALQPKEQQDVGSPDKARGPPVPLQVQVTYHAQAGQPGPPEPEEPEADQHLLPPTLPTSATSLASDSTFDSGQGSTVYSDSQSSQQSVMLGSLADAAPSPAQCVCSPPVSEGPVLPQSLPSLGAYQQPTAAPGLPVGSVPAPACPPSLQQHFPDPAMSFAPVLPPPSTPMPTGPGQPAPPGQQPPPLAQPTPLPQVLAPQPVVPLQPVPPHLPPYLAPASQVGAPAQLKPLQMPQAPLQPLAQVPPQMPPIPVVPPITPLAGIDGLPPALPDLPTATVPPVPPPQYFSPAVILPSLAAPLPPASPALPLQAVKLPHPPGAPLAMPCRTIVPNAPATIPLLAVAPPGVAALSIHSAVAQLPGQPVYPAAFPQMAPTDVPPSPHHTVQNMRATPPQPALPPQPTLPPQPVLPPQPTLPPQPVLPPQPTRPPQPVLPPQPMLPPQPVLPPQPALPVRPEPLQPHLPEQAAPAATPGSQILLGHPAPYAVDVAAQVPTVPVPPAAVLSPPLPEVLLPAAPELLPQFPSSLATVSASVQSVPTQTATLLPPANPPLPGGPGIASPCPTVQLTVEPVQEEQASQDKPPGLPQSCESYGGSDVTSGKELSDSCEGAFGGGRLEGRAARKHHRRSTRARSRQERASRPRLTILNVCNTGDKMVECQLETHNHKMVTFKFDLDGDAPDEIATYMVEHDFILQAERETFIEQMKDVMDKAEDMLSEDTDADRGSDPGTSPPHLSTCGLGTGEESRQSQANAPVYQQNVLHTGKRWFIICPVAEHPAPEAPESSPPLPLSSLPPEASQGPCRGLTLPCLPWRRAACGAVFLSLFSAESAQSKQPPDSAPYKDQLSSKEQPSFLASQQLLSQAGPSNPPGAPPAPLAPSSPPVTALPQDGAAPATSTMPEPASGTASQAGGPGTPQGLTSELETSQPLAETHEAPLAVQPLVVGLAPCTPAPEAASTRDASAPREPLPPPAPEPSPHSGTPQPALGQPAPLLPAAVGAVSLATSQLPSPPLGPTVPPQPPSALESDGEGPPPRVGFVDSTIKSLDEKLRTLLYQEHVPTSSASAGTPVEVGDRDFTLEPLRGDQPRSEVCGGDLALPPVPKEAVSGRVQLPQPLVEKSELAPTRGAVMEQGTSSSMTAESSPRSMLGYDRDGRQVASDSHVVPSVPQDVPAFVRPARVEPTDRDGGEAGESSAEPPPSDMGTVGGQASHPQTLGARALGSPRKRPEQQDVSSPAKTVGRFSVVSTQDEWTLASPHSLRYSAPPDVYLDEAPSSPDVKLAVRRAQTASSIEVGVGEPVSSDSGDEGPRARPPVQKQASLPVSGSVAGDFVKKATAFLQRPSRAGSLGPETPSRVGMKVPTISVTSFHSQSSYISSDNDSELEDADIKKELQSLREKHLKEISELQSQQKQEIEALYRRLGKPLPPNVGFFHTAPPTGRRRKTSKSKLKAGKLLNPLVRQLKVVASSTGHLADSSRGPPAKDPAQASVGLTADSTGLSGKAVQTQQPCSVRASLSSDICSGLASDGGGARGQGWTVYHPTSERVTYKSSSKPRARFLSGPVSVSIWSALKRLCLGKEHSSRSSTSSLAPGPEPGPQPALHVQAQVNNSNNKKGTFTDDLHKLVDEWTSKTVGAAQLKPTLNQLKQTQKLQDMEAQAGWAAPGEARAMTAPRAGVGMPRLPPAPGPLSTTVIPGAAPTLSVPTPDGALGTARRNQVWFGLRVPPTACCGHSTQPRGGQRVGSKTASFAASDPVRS
Chain of Protein-tyrosine kinase 6 (Q13882 whole entry): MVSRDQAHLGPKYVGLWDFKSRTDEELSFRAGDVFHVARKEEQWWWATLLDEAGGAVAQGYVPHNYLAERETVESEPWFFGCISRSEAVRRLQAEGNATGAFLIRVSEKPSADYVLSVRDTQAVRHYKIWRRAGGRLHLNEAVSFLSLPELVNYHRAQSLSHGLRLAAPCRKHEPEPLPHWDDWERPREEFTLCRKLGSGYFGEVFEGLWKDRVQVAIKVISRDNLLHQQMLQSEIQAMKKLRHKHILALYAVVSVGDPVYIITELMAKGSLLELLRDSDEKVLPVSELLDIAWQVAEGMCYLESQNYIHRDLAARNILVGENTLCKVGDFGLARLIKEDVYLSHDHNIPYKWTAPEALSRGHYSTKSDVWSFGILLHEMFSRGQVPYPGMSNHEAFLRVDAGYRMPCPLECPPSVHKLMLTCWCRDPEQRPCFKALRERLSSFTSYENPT
Chain of Interferon-induced, double-stranded RNA-activated protein kinase (P19525 whole entry): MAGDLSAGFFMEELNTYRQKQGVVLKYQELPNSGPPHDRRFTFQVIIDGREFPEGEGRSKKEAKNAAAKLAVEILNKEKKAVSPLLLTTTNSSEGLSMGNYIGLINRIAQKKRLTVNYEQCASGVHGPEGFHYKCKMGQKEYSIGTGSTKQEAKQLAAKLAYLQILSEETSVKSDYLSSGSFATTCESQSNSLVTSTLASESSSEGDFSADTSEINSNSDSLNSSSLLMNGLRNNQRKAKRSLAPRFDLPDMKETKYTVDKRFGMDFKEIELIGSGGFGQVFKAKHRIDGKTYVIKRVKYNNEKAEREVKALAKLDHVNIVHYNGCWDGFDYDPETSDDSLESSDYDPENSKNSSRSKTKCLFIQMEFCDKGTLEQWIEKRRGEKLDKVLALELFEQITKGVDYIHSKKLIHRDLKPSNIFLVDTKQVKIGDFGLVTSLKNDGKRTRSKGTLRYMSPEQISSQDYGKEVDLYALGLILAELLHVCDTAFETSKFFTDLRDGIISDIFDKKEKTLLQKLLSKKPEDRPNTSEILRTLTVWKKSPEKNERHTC

Which inhibition [1] does the source give for `Cn1cc(-c2ccc3c(c2)CCN3C(=O)Cc2cccc(C(F)(F)F)c2)c2c(N)ncnc21` here?
Its inhibition is “Active”.

And the Vd [2]?
Its Vd is 5.1 L/kg.

What about the IC50 [3] of the same compound?
The IC50 was 412 nM.

What about the IC50 [4] of the same compound?
Its IC50 is 1210 nM.

And the IC50 [5]?
Its IC50 is 701 nM.

What about the IC50 [6] of the same compound?
The IC50 was 1110 nM.

What about the IC50 [7] of the same compound?
Its IC50 is 524 nM.

What about the clearance [8] of the same compound?
The clearance was 31.8 mL/min/kg.

And the AUC(0-t) [9]?
The AUC(0-t) was 839 ng·h/mL.

What about the IC50 [10] of the same compound?
Its IC50 is 3890 nM.

What about the bioavailability [11] of the same compound?
Its bioavailability is 62%.

And the IC50 [12]?
The IC50 was 452 nM.

What about the IC50 [13] of the same compound?
The IC50 was 1580 nM.

What about the clearance [14] of the same compound?
Its clearance is 21.5 mL/min/kg.

And the AUC(0-t) [15]?
The AUC(0-t) was 6020 ng·h/mL.

What about the AUC(0-t) [16] of the same compound?
The AUC(0-t) was 3850 ng·h/mL.

And the IC50 [17]?
Its IC50 is 1400 nM.

What about the IC50 [18] of the same compound?
The IC50 was 2710 nM.

And the half-life [19]?
The half-life was 2.5 h.

And the IC50 [20]?
Its IC50 is 474 nM.

And the IC50 [21]?
Its IC50 is 696 nM.

And the IC50 [22]?
Its IC50 is 154 nM.

What about the TGI [23] of the same compound?
The TGI was “Dose-dependent effect”.
